Data: ChEMBL document CHEMBL4699542, “Design and synthesis of novel methoxypyridine-derived gamma-secretase modulators” (Bioorg Med Chem, 2020)
pIC50: −log10 of the molar value. Converted amounts (≈) assume the structure as drawn.

Key:
Gamma-secretase = assay: Modulation of gamma secretase in human SH-SY5Y cells overexpressing wild type APP751 assessed as inhibition of amyloid beta (35 to 42 residues) formation incubated for overnight by ELISA; type: cell-based
Outline: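 SHSY5Y-APP751 cells plated at 75K/well and incubated overnight at 37 °C, then treated 24 h over 10 concentrations ([…]–10 μM, 1:3.16 steps, in duplicate). Medium Aβ42 measured by sandwich ELISA (Aβ35–42 capture, AP-conjugated Aβ1–12 detection, CDP-Star luminescence) against an Aβ42 standard curve.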

[1] = Kinetic aqueous solubility of the compound in pH 7.4 PBS buffer by UV/Visible absorbance analysis; type: physicochemical; conditions: read-out: Kinetic_solubility
Outline: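 Kinetic solubility determined in PBS at pH 7.4 by UV/Vis absorbance, reported in μM.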

[2] = Metabolic stability in human liver microsomes assessed as parent compound remaining at 1 uM incubated for 30 mins; type: ADME, Microsome; conditions: for Stabilty: microsomes, 0.5 h, 1 µM
Outline: (§1)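 Test compound at 1 μM incubated 30 min with human, rat or mouse liver microsomes (1 mg/mL); parent remaining expressed as %.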

[3] = Metabolic stability in rat liver microsomes assessed as parent compound remaining at 1 uM incubated for 30 mins; type: ADME, Microsome; conditions: 0.5 h; outline: as §1
[4] = Metabolic stability in mouse liver microsomes assessed as parent compound remaining at 1 uM incubated for 30 mins; type: ADME, Microsome; conditions: 0.5 h; outline: as §1
Cytochrome P450 3A4 = Cytochrome P450 3A4 (Homo sapiens, UniProt P08684); assay: Inhibition of recombinant CYP3A4 (unknown origin) by fluorescence-based assay; type: ADME
Cytochrome P450 1A2 = biological target: T1, Cytochrome P450 1A2 (Homo sapiens, UniProt P05177); assay: Inhibition of recombinant CYP1A2 (unknown origin) by fluorescence-based assay; type: ADME
T1 sequence (P05177 whole entry): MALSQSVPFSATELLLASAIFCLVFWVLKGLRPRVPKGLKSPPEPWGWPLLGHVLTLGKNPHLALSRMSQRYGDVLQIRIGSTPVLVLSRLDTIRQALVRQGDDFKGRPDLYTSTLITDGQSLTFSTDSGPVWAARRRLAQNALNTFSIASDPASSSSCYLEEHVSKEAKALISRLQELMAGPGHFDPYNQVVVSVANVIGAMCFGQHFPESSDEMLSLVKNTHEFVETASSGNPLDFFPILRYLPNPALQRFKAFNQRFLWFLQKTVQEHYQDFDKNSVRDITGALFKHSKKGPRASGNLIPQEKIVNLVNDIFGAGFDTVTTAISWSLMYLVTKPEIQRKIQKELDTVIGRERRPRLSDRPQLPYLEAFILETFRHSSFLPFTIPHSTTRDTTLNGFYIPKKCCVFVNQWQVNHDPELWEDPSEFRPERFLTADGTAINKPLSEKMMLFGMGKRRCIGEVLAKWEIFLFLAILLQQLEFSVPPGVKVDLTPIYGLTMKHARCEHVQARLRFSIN
Outline: (§2)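 Recombinant CYP isoforms (five tested) screened for inhibition in fluorescence-based assays; IC50 in μM.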

Cytochrome P450 2C9 = Cytochrome P450 2C9 (Homo sapiens, UniProt P11712); assay: Inhibition of recombinant CYP2C9 (unknown origin) by fluorescence-based assay; type: ADME; outline: as §2
Cytochrome P450 2C19 = Cytochrome P450 2C19 (Homo sapiens, UniProt P33261); assay: Inhibition of recombinant CYP2C19 (unknown origin) by fluorescence-based assay; type: ADME; outline: as §2
Cytochrome P450 2D6 = Cytochrome P450 2D6 (Homo sapiens, UniProt P10635); assay: Inhibition of recombinant CYP2D6 (unknown origin) by fluorescence-based assay; type: ADME; outline: as §2
Sequence of Cytochrome P450 2D6 (P10635 whole entry): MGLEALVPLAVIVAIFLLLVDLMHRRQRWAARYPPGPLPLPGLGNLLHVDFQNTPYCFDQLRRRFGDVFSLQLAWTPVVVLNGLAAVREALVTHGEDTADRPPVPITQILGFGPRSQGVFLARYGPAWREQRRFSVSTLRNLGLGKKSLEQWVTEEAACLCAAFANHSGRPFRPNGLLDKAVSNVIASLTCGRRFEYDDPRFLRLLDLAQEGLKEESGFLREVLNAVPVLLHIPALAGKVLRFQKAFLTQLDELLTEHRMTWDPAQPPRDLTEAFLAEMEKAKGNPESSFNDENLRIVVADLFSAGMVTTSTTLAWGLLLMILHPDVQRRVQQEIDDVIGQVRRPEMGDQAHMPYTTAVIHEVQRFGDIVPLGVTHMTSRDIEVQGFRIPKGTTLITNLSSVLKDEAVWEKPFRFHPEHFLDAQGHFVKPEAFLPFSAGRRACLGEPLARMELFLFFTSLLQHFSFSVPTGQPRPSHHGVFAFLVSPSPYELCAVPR

Sequence of Cytochrome P450 2C9 (P11712 whole entry): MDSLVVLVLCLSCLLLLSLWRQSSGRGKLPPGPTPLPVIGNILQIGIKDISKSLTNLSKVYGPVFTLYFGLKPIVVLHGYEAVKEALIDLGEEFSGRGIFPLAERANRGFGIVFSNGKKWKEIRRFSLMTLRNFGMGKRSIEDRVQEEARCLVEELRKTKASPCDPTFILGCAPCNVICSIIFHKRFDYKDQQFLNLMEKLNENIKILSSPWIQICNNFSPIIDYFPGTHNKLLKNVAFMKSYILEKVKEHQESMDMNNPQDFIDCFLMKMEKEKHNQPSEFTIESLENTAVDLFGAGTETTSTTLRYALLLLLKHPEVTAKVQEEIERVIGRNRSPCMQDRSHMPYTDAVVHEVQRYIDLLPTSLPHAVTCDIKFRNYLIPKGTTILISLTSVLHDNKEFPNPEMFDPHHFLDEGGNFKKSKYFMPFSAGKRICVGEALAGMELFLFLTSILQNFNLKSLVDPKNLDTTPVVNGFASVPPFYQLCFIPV
Sequence of Cytochrome P450 2C19 (P33261 whole entry): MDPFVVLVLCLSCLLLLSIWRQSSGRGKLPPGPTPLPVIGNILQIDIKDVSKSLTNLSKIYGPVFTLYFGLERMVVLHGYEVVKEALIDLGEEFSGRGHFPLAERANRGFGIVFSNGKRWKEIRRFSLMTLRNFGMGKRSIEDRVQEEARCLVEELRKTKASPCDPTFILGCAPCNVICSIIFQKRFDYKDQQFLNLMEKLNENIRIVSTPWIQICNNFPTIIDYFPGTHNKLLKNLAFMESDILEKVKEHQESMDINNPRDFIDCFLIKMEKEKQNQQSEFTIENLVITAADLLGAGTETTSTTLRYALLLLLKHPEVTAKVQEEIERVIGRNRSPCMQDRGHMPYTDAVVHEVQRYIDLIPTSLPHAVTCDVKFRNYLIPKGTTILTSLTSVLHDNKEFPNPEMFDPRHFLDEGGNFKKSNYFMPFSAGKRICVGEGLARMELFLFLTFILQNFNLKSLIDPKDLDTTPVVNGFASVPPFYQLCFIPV
Sequence of Cytochrome P450 3A4 (P08684 whole entry): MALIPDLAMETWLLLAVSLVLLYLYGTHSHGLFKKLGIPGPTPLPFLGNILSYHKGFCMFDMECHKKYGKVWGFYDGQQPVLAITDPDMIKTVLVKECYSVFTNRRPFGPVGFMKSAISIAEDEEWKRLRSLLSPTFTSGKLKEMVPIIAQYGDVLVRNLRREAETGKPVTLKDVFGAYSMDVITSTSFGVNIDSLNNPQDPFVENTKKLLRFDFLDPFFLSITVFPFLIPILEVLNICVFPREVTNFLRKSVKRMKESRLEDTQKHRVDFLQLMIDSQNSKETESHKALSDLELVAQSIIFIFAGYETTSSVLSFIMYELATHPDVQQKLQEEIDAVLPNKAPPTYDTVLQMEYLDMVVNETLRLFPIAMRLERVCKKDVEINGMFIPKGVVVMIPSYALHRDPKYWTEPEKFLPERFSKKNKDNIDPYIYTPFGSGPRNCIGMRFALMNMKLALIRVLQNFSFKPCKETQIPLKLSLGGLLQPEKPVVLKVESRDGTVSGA

SMILES	pIC50 (Gamma-secretase)	solubility kinetic [1]	Stabilty [2]	Stabilty [3]	Stabilty [4]	further results
COc1cc(-c2csc(Nc3c4c(nn3C)CCCC4)n2)ccc1-n1cnc(C)c1	6.83					
CCn1nc(C(C)C)cc1Nc1nc(-c2ccc(-n3cnc(C)c3)c(OC)n2)cs1	6.74					
CCn1nc2c(c1Nc1nc(-c3ccc(-n4cnc(C)c4)c(OC)n3)cs1)CCC2(C)C	6.96	8.8 µM (≈ 3.96 µg/mL)	31%	61%	49%	pIC50 (Cytochrome P450 3A4): 6.12; pIC50 (Cytochrome P450 1A2): < 4.00; pIC50 (Cytochrome P450 2C9): 4.32; pIC50 (Cytochrome P450 2C19): 4.82; pIC50 (Cytochrome P450 2D6): < 4.00
COc1nc(-c2csc(Nc3cc(C(C)(C)C)nn3CCF)n2)ccc1-n1cnc(C)c1	7.14	3.3 µM (≈ 1.5 µg/mL)	49%	86%	67%	pIC50 (Cytochrome P450 3A4): 7.40; pIC50 (Cytochrome P450 1A2): 4.19; pIC50 (Cytochrome P450 2C9): 5.39; pIC50 (Cytochrome P450 2C19): 5.48; pIC50 (Cytochrome P450 2D6): < 4.00
CCn1nccc1Nc1nc(-c2ccc(-n3cnc(C)c3)c(OC)n2)cs1	< 6.00					
COc1nc(-c2csc(Nc3c4c(nn3CCN3CCOCC3)CCCC4)n2)ccc1-n1cnc(C)c1	6.75	70 µM (≈ 36.4 µg/mL)	0%	22%	11%	
COc1nc(-c2csc(Nc3cc(C(F)(F)F)nn3CC(F)(F)F)n2)ccc1-n1cnc(C)c1	6.70	2 µM (≈ 1.01 µg/mL)				
Cc1cn(-c2ccc(-c3csc(Nc4c5c(nn4C)CCCC5)n3)cc2)cn1	6.34			56%	84%	remaining at 0.5 h, 1 µM ([2]; liver microsomes): 55%
COc1nc(-c2csc(Nc3c4c(nn3CCO)CCC4)n2)ccc1-n1cnc(C)c1	7.12	29 µM (≈ 12.7 µg/mL)	42%	86%	73%	pIC50 (Cytochrome P450 3A4): > 7.30; pIC50 (Cytochrome P450 1A2): < 4.00; pIC50 (Cytochrome P450 2C9): 4.30; pIC50 (Cytochrome P450 2C19): 5.04; pIC50 (Cytochrome P450 2D6): < 4.00
COc1nc(-c2csc(Nc3c4c(nn3C3CCN(C)CC3)CCCC4)n2)ccc1-n1cnc(C)c1	< 6.00	92 µM (≈ 46.4 µg/mL)				
COc1nc(-c2csc(Nc3c4c(nn3CCN3CCCCC3)CCCC4)n2)ccc1-n1cnc(C)c1	6.68	46 µM (≈ 23.9 µg/mL)				
COc1nc(-c2csc(Nc3c4c(nn3CC(F)(F)F)CCCC4)n2)ccc1-n1cnc(C)c1	7.24	7.4 µM (≈ 3.62 µg/mL)	13%	41%	39%	
COc1nc(-c2csc(Nc3cc(C(C)(C)C)nn3C(C)(C)C)n2)ccc1-n1cnc(C)c1	7.40	< 1.6 µM				
CCn1nc(C(C)(C)C)cc1Nc1nc(-c2ccc(-n3cnc(C)c3)c(OC)n2)cs1	6.94	15 µM (≈ 6.56 µg/mL)	38%	89%	67%	
CCn1nc(C(C)(C)C)cc1Nc1nc(-c2ccc(-n3cnc(C)c3)c(OC)c2)cs1	7.02					
CCn1nc2c(c1Nc1nc(-c3ccc(-n4cnc(C)c4)cc3)cs1)CCCC2	6.18					
CCCn1nc2c(c1Nc1nc(-c3ccc(-n4cnc(C)c4)c(OC)n3)cs1)CCCC2	7.32	< 1.6 µM				
CCn1nc2c(c1N(C)c1nc(-c3ccc(-n4cnc(C)c4)c(OC)n3)cs1)CCCC2	6.20	3.4 µM (≈ 1.53 µg/mL)				
COc1nc(-c2csc(Nc3c4c(nn3C3CCOCC3)CCCC4)n2)ccc1-n1cnc(C)c1	6.99	4.7 µM (≈ 2.31 µg/mL)				
COc1nc(-c2csc(Nc3c4c(nn3C(C)C)CCC4)n2)ccc1-n1cnc(C)c1	7.05	5.7 µM (≈ 2.48 µg/mL)	23%	56%	34%	
CCn1nc2c(c1Nc1nc(-c3cnc(-n4cnc(C)c4)c(OC)n3)cs1)CCCC2	7.05	< 1.6 µM				
COc1nc(-c2csc(Nc3c4c(nn3C3CCC3)CCC4)n2)ccc1-n1cnc(C)c1	7.68	2.7 µM (≈ 1.21 µg/mL)	3%	37%	26%	
COc1nc(-c2csc(Nc3c4c(nn3C(C)(C)C)CCC4)n2)ccc1-n1cnc(C)c1	7.21	3.9 µM (≈ 1.75 µg/mL)	21%	55%	20%	
